# The list is not random: actives were taken first. Their share in the collection is about 4.2%.
# KCC2 mod: KCC2 cotransporter modulators, thallium flux, primary screen, cell-based, HEK293 KCC2, FluoZin-2 fluorescence, MLSMR | KCC2 cells, thallium flux FluoZin-2 fluorescence | B-score of Tl+ flux slope (higher = more flux/activation; lower = inhibition) at 10 µM | 2.2% of 190,000 active | AID 1456, 2008;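 active means thallium flux slope and its plate-corrected score both differing from the plate sample mean at a set confidence after two filtering rounds, in either direction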;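 further: slope of fluorescence scaled to starting intensity during 10 to 20 s after thallium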
# Target sequence (Q9H2X9 whole entry, looked up): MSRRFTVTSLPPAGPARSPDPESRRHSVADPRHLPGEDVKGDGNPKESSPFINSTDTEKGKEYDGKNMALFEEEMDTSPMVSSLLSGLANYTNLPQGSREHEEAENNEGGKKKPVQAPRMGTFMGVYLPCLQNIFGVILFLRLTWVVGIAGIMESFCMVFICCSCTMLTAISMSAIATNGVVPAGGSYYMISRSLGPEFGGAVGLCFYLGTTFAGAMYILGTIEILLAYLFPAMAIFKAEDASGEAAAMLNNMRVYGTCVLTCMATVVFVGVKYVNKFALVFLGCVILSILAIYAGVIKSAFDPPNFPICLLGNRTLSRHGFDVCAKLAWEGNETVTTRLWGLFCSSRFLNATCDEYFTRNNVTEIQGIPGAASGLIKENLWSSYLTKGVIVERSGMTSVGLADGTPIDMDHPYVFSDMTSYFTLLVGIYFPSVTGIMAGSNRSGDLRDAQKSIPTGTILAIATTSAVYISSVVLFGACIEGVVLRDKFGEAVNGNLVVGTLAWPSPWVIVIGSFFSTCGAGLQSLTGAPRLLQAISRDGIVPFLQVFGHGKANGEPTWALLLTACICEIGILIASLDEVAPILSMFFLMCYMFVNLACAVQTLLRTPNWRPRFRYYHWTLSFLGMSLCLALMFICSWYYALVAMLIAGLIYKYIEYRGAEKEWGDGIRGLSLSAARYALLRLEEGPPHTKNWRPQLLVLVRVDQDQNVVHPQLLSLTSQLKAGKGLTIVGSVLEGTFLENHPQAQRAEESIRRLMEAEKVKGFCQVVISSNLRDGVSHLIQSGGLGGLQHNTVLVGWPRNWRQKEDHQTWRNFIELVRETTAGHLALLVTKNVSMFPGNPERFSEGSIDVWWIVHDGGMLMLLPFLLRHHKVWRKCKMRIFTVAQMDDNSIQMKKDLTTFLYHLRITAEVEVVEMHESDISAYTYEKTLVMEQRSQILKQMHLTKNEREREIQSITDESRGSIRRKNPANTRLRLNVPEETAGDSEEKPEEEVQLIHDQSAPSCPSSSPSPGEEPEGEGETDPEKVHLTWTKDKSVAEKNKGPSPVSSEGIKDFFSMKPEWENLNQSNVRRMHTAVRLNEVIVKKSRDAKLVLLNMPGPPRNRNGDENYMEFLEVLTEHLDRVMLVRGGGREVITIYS
# WT yeast gro inh: growth inhibition of WT strain, primary screen, mitochondrial fusion inhibitor project, WT and mutant strains, chemical genetic. inhibition, % at 10 µM. 2.1% of 190,000 active. mitochondrial fusion phenotypic screen. AID 1362, 2008; in the data active means inhibition above about 58%; tested in S. cerevisiae
# Rad51 HR inh: human RAD51 strand exchange inhibitors, primary screen, biochemical, fluorescence. DNA repair protein RAD51 homolog 1 (Homo sapiens), Q06609. hRad51 DNA strand exchange, fluorescence dequenching. inhibition, % at 10 µM. 0.085% of 200,000 active;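 active means inhibition above 40% at the single screening dose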
#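 material = hRad51 filaments on single-stranded DNA | reagent = Donor/quencher-labelled 47-bp dsDNA substrate | compound = 10 µM final, single point | schedule = strand-exchange reaction 15 min at room temperature | measured by = fluorescein emission 520 nm, excitation 485 nm | read-out basis = % inhibition versus plate control and blank means | benchmarks = plate controls and plate blanks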
# SKKanGAS inh: S. pyogenes SKKanGAS growth inhibitors in kanamycin, primary screen, streptokinase expression inhibitor project, SKKanGAS strain, BacTiter-Glo luminescence | 6 h | inhibition, % at 7.5 µM | 1.3% of 300,000 active;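 active means mean replicate score, as percent of positive control median, at least 50; inconclusive means mean below 50 but one replicate at or above 50; inactive means mean and every replicate below 50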;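 further: strain carries kanamycin resistance gene driven by streptokinase promoter and grows in 40 µg/ml kanamycin; loss of luminescence reflects streptokinase promoter inhibition or plain growth inhibition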
# Insulin prom up: insulin promoter activators in MIN6 cells, imaging, high-content screening, mouse beta cells. z-score at 5 µM. 0.3% of 190,000 active. MIN6 insulin promoter-GFP reporter; hits give high values. AID 1625, 2009;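 active means z-score above 3 at 5 µM with at least 500 cells counted in the well; inconclusive means wells under 500 cells, flagged as cytotoxic or low count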
# Autophagy HCS: autophagy modulators in MEF cells, primary screen, imaging, high-content, MEF GFP-LC3; MEF GFP-LC3 puncta imaging; test concentration mostly 10 µM; calls only at 10 µM (by protocol); 0.98% of 190,000 active;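 active means percentage of spot-positive cells more than 3 SD above its plate mean, without a fluorescence outlier flag or 80% toxicity; inconclusive means no clear call, values can overlap the other calls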
# A number is an active result; . = inactive; ? = inconclusive; / = no result shown; + = active, no number.
SMILES,KCC2 mod,WT yeast gro inh,Rad51 HR inh,SKKanGAS inh,Insulin prom up,Autophagy HCS
COc1ccc(NC(=S)Nc2nc(CC(=O)Nc3ccccc3OC)cs2)cc1,.,.,.,58,.,.
c1ccc(COCCC2CO2)cc1 (stereo not drawn),/,/,/,.,/,/
O=C(c1ccc(CS(=O)Cc2ccc(Cl)cc2)o1)N1CCN(c2ccccn2)CC1 (stereo not drawn),/,/,/,.,/,/
COc1ccc(CCNC(=S)Nc2cccc3ccccc23)cc1,.,68,.,.,.,.
COc1ccc(OC)c2[nH]c(C(=O)N/N=C/c3ccccc3O)cc12,/,/,/,113.5,/,/
NC(=O)c1cc(C(=O)Cc2ccccc2)c[nH]1,/,/,/,92,/,/
COc1cc(OC)nc(Oc2cc(C=O)ccc2OC)n1,/,/,/,.,/,/
Nc1c(Cl)ncnc1NCCc1ccc(O)cc1,.,/,.,.,.,/
COc1ccc(-c2[nH]ncc2CN2CCCC(C(=O)c3cccc(OC)c3)C2)cc1 (stereo not drawn),.,.,.,.,/,.
Cc1cc(COC(=O)C2N3C(=O)[C@@H](NC(=O)COc4ccccc4)[C@H]3SC2(C)C)on1 (stereo partly drawn),/,/,/,103,/,/
CCN(CC)C(=S)NC(=O)c1ccc(OC)c(Br)c1,96.2,.,.,.,/,.
COc1ccc(C(=O)/C=C/Nc2ccc([N+](=O)[O-])cc2C)c(OC)c1,.,.,.,.,.,+
Cc1ccccc1CSCCNC(=S)Nc1ccccc1,.,70.9,.,.,.,.
O=C1CCCN1CC(=O)N1CCCC(N2CCN(c3cccc(Cl)c3)CC2)C1 (stereo not drawn),/,/,/,.,/,/
Cc1ccc(OCCCOc2cccc3cccnc23)cc1C,.,.,.,.,.,.
C/C(=N\NC(=S)NCCc1ccccc1)c1ccc(C)cc1,2.9,.,.,.,.,.
O=C(Nc1ccnn1C1CCN(Cc2cccc(F)c2F)CC1)C1CCCC1,/,/,/,.,/,/
Cc1ccccc1OCC(=O)Nc1ccccc1N1CCCCC1,.,.,.,57.3,.,.
O=C(NCC1CCCO1)C(c1ccccn1)N(Cc1ccccc1Cl)C(=O)CN1C(=O)c2ccccc2S1(=O)=O (stereo not drawn),.,.,.,.,/,+
O=C(CCCCCNC(=O)N1CCn2c1nc1ccccc12)NCc1ccccc1Cl,/,/,/,.,/,/
CCOc1cccc2cc(-c3nnc(NCc4ccc5c(c4)OCO5)s3)c(=O)oc12,.,.,.,.,.,+
Cc1cccc(C)c1OCCCn1ccnc1,/,/,/,.,/,/
CN(C)CCOc1ccccc1-c1ccccc1,.,.,.,.,.,.
Cc1ccsc1/C=N/n1c(-c2ccncc2)n[nH]c1=S,.,.,/,.,.,.
OC(COc1ccc2c(c1)CCC2)Cn1cnc2ccccc21 (stereo not drawn),.,.,128,.,.,.
SMILES,KCC2 mod,WT yeast gro inh,Rad51 HR inh,SKKanGAS inh,Insulin prom up,Autophagy HCS
CCc1ccc2c(c1)c(N=NC1=NC(=O)CS1)c(O)n2C,9.4,.,/,.,.,.
C/C(=N\N1CCN(c2ccccc2)CC1)c1ccc(O)cc1,/,/,/,.,/,/
Cc1ccc(NC(=O)CSc2nc3ccccc3c(=O)n2CCCN2CCCCC2)cc1C,.,.,.,.,.,+
COc1ccccc1/C=C\C=N\n1c(-c2ccc(Cl)cc2)n[nH]c1=S,.,.,/,.,.,.
COC(=O)CN1C(c2ccc(Cl)cc2)=Nc2ccc(Cl)cc2C1c1ccccc1 (stereo not drawn),.,81.8,.,.,.,.
CC(C)Cc1csc(NC(=O)C(C)C)c1C(=O)O,.,/,/,.,.,/
Fc1ccc(-n2cc(-c3ccccc3)c3c(N4CCOCC4)ncnc32)cc1,.,.,.,.,.,.
O=C(NC1CCCCCC1)C(=S)NCc1ccccc1,.,73.4,.,.,.,.
O=C(Oc1ccc(N(Cc2cccs2)C2=NS(=O)(=O)c3ccccc32)cc1)c1ccccc1F,.,.,.,.,/,.
CCOC(=O)N1CCC(N2Cc3cccc(C(=O)Nc4ccc(F)cc4)c3C2=O)CC1,/,.,.,?,.,.
Cc1cc(-c2ccccc2)c2c(=O)n(-c3ccccc3)[nH]c2n1,/,/,/,.,/,/
O=C(N/N=C/c1ccc(F)cc1)c1c(O)c2ccccc2[nH]c1=O,.,.,.,94,.,.
Cc1nn(CC(=O)NC2C(=O)N3C(C(=O)O)=C(CSc4nnnn4C)CSC23)cc1Br (stereo not drawn),.,.,/,109,.,.
O=C(CSC1=NS(=O)(=O)c2cc(Cl)ccc2N1)Nc1cccc(F)c1,/,/,/,.,/,/
CC1CCN(C(=O)N2c3ccccc3Sc3ccccc32)CC1,.,.,.,54,.,.
CN(C)c1nc(-c2ccccn2)nnc1-c1ccccc1,/,61.1,.,.,.,.
COCC(=O)N1CCCC(C(=O)c2ccc(-c3ccccc3)c(F)c2)C1 (stereo not drawn),.,58.6,/,.,.,.
COCCn1c(SCC(=O)N2CC(=O)Nc3ccccc32)nc2ccccc21,.,.,.,.,.,.
Cc1ccc(NC(=O)CSc2nnc(Cc3csc(C)n3)o2)c(C)c1,/,/,/,.,/,/
COc1ccc(Oc2nc(-c3ccccn3)nc3ccccc23)cc1,.,/,.,80,.,/
C/C(Cn1cnc([N+](=O)[O-])n1)=N/NC(=O)COc1c(Cl)cc(Cl)cc1Cl,.,.,/,.,.,.
CCOc1cc(/C=C2/C(=N)N3C(=NC2=O)SN=C3S(C)(=O)=O)ccc1OS(=O)(=O)c1ccccc1,/,/,/,.,/,/
CCCN(CCC)c1nc(C)cc(C(C#N)c2nc3ccccc3o2)n1 (stereo not drawn),/,.,/,.,.,+
CCc1ccc2c(c1)cc(CN(C(=S)Nc1ccccc1)C1CC1)c1nnnn12,.,.,.,.,.,+
COC(=O)c1ccc(NC(=O)Cn2nc(C(=O)Nc3ccc(C)cc3)ccc2=O)cc1,/,/,/,.,/,/
Cc1ccc(N2C(=O)CC(Nc3ccc(Cl)c(S(=O)(=O)N(C)C)c3)C2=O)c(C)c1 (stereo not drawn),.,.,.,.,.,.
Cn1nc(C(F)(F)F)c2cc(NC(=O)OCc3ccc(F)cc3)sc21,.,79,.,.,.,.
Cc1cccn2cc(-c3ccc(S(=O)(=O)N4CCCCC4)cc3)nc12,.,.,.,.,.,+
Nc1nc(CN2CCN(c3ccccc3)CC2)nc(N2CCCc3ccccc32)n1,.,.,.,88,/,.
CCN(CC(=O)Nc1c(C(=O)OC)[nH]c2ccc(Cl)cc12)c1ccc2c(c1)OCO2,.,68.2,.,.,.,.

# Screens from PubChem BioAssay.
